Reference: publication PMC8434796 (Glycobiology, 2021)
Converted amounts (≈) assume the structure as drawn. “And” between values parts separate entries of the source, which are not always exact repeats. Equal entries are not always repeated. Values belong to the molecule of their own block, whether it stands above or below them.

Assays:
NIH3T3 cells [1] = test: Cell population doubling time; type: cell-based, mouse; details: 72 h; for Doubling time: control 21 h
NIH3T3 cells [2] = test: Microscopic evaluation; type: cell-based, mouse; details: 10 μM, 3 days, HABP staining, vs DMSO control
In short: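 NIH3T3 seeded at 2 × 10^4 cells/well; next day fresh medium with 10 μM test compound, 3 days. Fixed 10 min in 10% buffered formalin, avidin-biotin blocked, biotinylated HABP overnight at 4°C, then streptavidin-Alexa 488, Hoechst and phalloidin. Confocal 40× 5 × 5 mosaics; HA-positive area as % of total cell area. Three wells. Controls: 0.05% DMSO; hyaluronidase digest of untreated cells (1 mg/mL, 30 min, 37°C).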

HAS2 = test: qPCR relative expression of HAS2 in NIH3T3 cells; type: cell-based, mouse
In short: (§1)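 Total RNA isolated with TRI reagent; concentration and quality checked by spectrophotometry and electrophoresis. Target mRNA quantified by SYBR Green real-time qPCR and normalized to GAPDH mRNA. Values are mean ± SD of three technical replicates.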

HAS3 = test: qPCR relative expression of HAS3 in NIH3T3 cells; type: cell-based, mouse
In short: as §1

Hyal1 = test: qPCR relative expression of Hyal1 in NIH3T3 cells; type: cell-based, mouse
In short: as §1

Hyal2 = test: qPCR relative expression of Hyal2 in NIH3T3 cells; type: cell-based, mouse
In short: as §1

[3] = tested on: CCl4 induced liver fibrosis; test: CCl4-induced liver fibrosis in mice; type: in vivo; details: for Blood parameters, compound alone vs control group: mice treated by compound only, 600 mg/kg daily; for Hepatotoxicity of compound alone (AST/ALT): mice, daily dose of 600 mg/kg per os
[4] = tested on: CCl4 induced liver fibrosis; details: CCl4 treated animals; ref Andreichenko et al. 2019; cited from earlier work
[5] = tested on: hyaluronan synthase activity; details: plasma membrane preparations containing hyaluronan synthase activity; ref Nakamura et al. 1997; cited from earlier work
[6] = tested on: A2058 melanoma cells, MCF-7 and MDA-MB-361 breast, SKOV-3 ovarian and UT-SCC118 squamous carcinoma cells; details: incubation with 4MU; ref Kultti et al. 2009; cited from earlier work
endothelial cells = details: 0.6 μM, ref Nagy et al. 2010; cited from earlier work
B16F10 cells = details: 30 μM, ref Nagy et al. 2019; cited from earlier work
[7] = mice fed with 5% chow, averaged over 24 h; ref Kuipers et al. 2016; cited from earlier work
NIH3T3 cells [8] = test: Inhibition of hyaluronan secreted in NIH3T3 cell culture media; type: cell-based, mouse; details: for Effect on hyaluronan production (in words): NIH3T3 HA production assay; for IC50: Mus musculus, NIH3T3, 72 h, read-out: IC50 for inhibition of hyaluronan deposition in cell culture media
NIH3T3 cells [9] = test: MTT cell viability assay; type: cell-based, mouse; details: proliferating NIH3T3 cells, 3 days incubation
In short: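 Proliferating NIH3T3 fibroblasts exposed for 3 days to rising test compound concentrations. MTT (5 mg/mL in PBS, 10 μL per 100 μL medium) incubated 3 h at 37°C, 5% CO2. Plates centrifuged, medium removed, formazan dissolved in DMSO, absorbance read at 570 nm. n = 3.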

[10] = tested on: human pancreatic cancer cell (KP1-NL); details: fixed concentration 10 μM; ref Morohashi et al. 2006; cited from earlier work
Drosophila WT = details: wild-type Drosophila; ref Douris et al. 2016; cited from earlier work
[11] = tested on: Drosophila mutEt15 (I1056F/M); details: Drosophila line with CRISPR/Cas9 point mutation I1056F/M; ref Douris et al. 2016; cited from earlier work
zebrafish embryos = details: ref Park et al. 2019; cited from earlier work

IC50 (HAS2; Mus musculus, NIH3T3, read-out: IC50 for inhibition of HAS2 expression): ~250 µM | IC50 (Hyal1; Mus musculus, NIH3T3, read-out: Upregulated Hyal1 expression with IC50): ~250 µM | Blood parameters, compound alone vs control group [3]: did not find any significant differences
Structure (SMILES): Cc1cc(=O)oc2cc(O)ccc12 [Compound 4MU, 7-hydroxy-4-methylchromen-2-one]
Doubling time (NIH3T3 cells [1]; 250 μM): 38 h | Concentration from/over which doubling time increased (NIH3T3 cells [1]): ≥ 60 µM | Decrease of the percentage of HA-positive area (NIH3T3 cells [2]): at least 3 times | Activated HAS3 expression at concentration over (HAS3): over 500 μM | Hyal2 expression not affected at concentrations up to (Hyal2): > 1 mM | Plasma HA ([3]; CCl4-treated mice, 600 mg/kg daily per os): reduced plasma HA to near the control levels | Hepatotoxicity of compound alone (AST/ALT) [3]: no hepatotoxicity | Collagen deposition in the liver [4]: prevented collagen deposition | HA synthesis in cell-free assay (in words) [5]: did not inhibit HA synthesis | Depletion of UDP-GlcUA levels [6]: 38–95% | Reduction of hyaluronan secretion (endothelial cells): 30% | HA production inhibition (B16F10 cells): 50% | Effective plasma concentration [7]: 0.89 ± 0.51 μg/mL and 5.1 ± 2.9 μM

Structure (SMILES): Cc1cc(=O)oc2c(C)c3c(cc12)C(=O)CC1(CCCCC1)O3 [Compound IX, 6′,10′-dimethyl-3′H-spiro[cyclohexane-1,2′-pyrano[3,2-g]chromene]-4′,8′-dione]
Effect on hyaluronan production (in words) (NIH3T3 cells [8]): completely abrogated inhibition of hyaluronan production | Did not affect cell viability at concentrations up to (NIH3T3 cells [9]): > 1 mM | Not toxic in concentrations up to (MTT) (NIH3T3 cells [9]): > 0.5 mM | Doubling time (NIH3T3 cells [1]; all tested concentrations): 16.5 h

Structure (SMILES): CC(=O)c1cc2c(-c3ccccc3)cc(=O)oc2c(C)c1O [Compound V, 6-acetyl-7-hydroxy-8-methyl-4-phenyl-2H-chromen-2-one]
Toxicity at concentrations higher than (MTT) (NIH3T3 cells [9]): higher than 125 μM | Concentration from/over which doubling time increased (NIH3T3 cells [1]): ≥ 125 µM

Structure (SMILES): Cc1c2c(cc3c(-c4ccccc4)cc(=O)oc13)C(=O)CC1(CCCCC1)O2 [Compound VI, 10′-methyl-6′-phenyl-3′H-spiro[cyclohexane-1,2′-pyrano[3,2-g]chromene]-4′,8′-dione]
Effect on hyaluronan production (in words) (NIH3T3 cells [8]): completely abrogated inhibition of hyaluronan production | Did not affect cell viability at concentrations up to (NIH3T3 cells [9]): > 1 mM | Not toxic in concentrations up to (MTT) (NIH3T3 cells [9]): > 0.5 mM

Structure (SMILES): Cc1c2c(cc3c(-c4ccccc4)cc(=O)oc13)C(=O)CC1(CCNCC1)O2 [Compound VII, 10′-methyl-6′-phenyl-3′H-spiro[piperidine-4,2′-pyrano[3,2-g]chromene]-4′,8′-dione]
Concentration from/over which doubling time increased (NIH3T3 cells [1]): over 10 μM | Decrease of the percentage of HA-positive area (NIH3T3 cells [2]): at least 3 times

Structure (SMILES): COc1ccc2c(C)cc(=O)oc2c1 [II, 7-methoxy-4-methyl coumarin]
Inhibitory activity on HA production (in words) [10]: inactive

Structure (SMILES): CCN(CC)Cc1cc2c(-c3ccccc3)cc(=O)oc2c(C)c1O [IV, 6-((diethylamino)methyl)-7-hydroxy-8-methyl-4-phenyl-2H-chromen-2-one]
Concentration from/over which doubling time increased (NIH3T3 cells [1]): ≥ 500 µM

Structure (SMILES): CC(=O)c1cc2c(C)cc(=O)oc2c(C)c1O [VIII, 6-acetyl-7-hydroxy-4,8-dimethyl-2H-chromen-2-one]
Toxicity at concentrations higher than (MTT) (NIH3T3 cells [9]): > 60 µM | Concentration from/over which doubling time increased (NIH3T3 cells [1]): > 50 µM | Decrease of the percentage of HA-positive area (NIH3T3 cells [2]): at least 3 times

Structure (SMILES): CC(C)N1C(=O)N(c2ccccc2)CSC1=NC(C)(C)C [buprofezin, 2-(tert-butylimino)-5-phenyl-3-(propan-2-yl)-1,3,5-thiadiazinan-4-one]
IC50 (NIH3T3 cells [8]): 1.24 ± 0.87 µM | Not toxic in concentrations up to (MTT) (NIH3T3 cells [9]): > 1 mM | LC50 WT (Drosophila WT): 53.2 µg/mL (≈ 174 µM) | LC50 mutEt15 [11]: > 1000 µg/mL

Structure (SMILES): O=C(NC(=O)c1c(F)cccc1F)Nc1ccc(Cl)cc1 [diflubenzuron]
LC50 WT (Drosophila WT): 0.322 µg/mL (≈ 1.04 µM) | LC50 mutEt15 [11]: > 5000 µg/mL

Structure (SMILES): CCOc1cc(C(C)(C)C)ccc1C1COC(c2c(F)cccc2F)=N1 (centres unmarked) [etoxazole, 4-(4-tert-butyl-2-ethoxyphenyl)-2-(2,6-difluorophenyl)-4,5-dihydro-1,3-oxazole]
IC50 (NIH3T3 cells [8]): 4.21 ± 3.82 µM | Not toxic in concentrations up to (MTT) (NIH3T3 cells [9]): > 1 mM | Upregulation of HAS2 expression (HAS2; NIH3T3 cells, 120 μM): ~1.5 times | Suppression of HAS2 expression (HAS2; NIH3T3 cells, doses higher than 120 μM): up to 80% | Inhibited HAS3 expression at concentrations higher than (HAS3): higher than 250 μM | Hyal1 level (in words) (Hyal1; NIH3T3 cells, all tested concentrations): significantly dropped | Level of Hyal2 (in words) (Hyal2): not affected | αSMA level in liver homogenate (western blot) ([3]; CCl4-treated mice, 600 mg/kg daily per os, n = 5): significant reduction | Plasma HA ([3]; CCl4-treated mice, 600 mg/kg daily per os, 600 mg/kg): reduced plasma HA to near the control levels | Plasma HA ([3]; CCl4-treated mice, 600 mg/kg daily per os, listed as Etoxazole, 600 mg/kg): reduced HA production | Blood parameters, compound alone vs control group [3]: did not find any significant differences | Hepatotoxicity of compound alone (AST/ALT) [3]: no hepatotoxicity | Effect on cardiovascular development (in words) (zebrafish embryos): inhibits cardiovascular development

Structure (SMILES): O=C(NC(=O)c1c(F)cccc1F)Nc1cc(Cl)c(OC(F)(F)C(F)C(F)(F)F)cc1Cl (centres unmarked) [lufenuron]
LC50 WT (Drosophila WT): 0.148 µg/mL (≈ 0.29 µM) | LC50 mutEt15 [11]: 16.659 µg/mL (≈ 32.6 µM)

Structure (SMILES): C[C@@H]([C@H](N)C(=O)N[C@H](C(=O)O)[C@H]1O[C@@H](n2ccc(=O)[nH]c2=O)[C@H](O)[C@@H]1O)[C@H](O)c1ccc(O)cn1 [nikkomycin]
Effect on hyaluronan production (in words) (NIH3T3 cells [8]): ineffective

Structure (SMILES): O=C(NC(=O)c1ccccc1Cl)Nc1ccc(OC(F)(F)F)cc1 [triflumuron, 2-chloro-N-[[4-(trifluoromethoxy)phenyl]carbamoyl] benzamide]
IC50 (NIH3T3 cells [8]): 1.48 ± 1.44 µM | Not toxic in concentrations up to (MTT) (NIH3T3 cells [9]): > 1 mM
